# Results reported in ChEMBL document CHEMBL5678806, “NMS-P937, an orally available, specific small-molecule polo-like kinase 1 inhibitor with antitumor activity in solid and hematologic malignancies” (Mol Cancer Ther, 2012).
# The source made the active and inactive calls. The calls are words filed in the database; no cut-off is given here.
# Assays:
# [1] = molecular target: Cyclin-dependent kinase 2/cyclin E1 (Homo sapiens, UniProt P24941); experiment: Inhibition of CDK2/CycE (unknown origin) in presence of [gamma-33P]ATP; type: protein-complex assay
# [2] = molecular target: Eukaryotic elongation factor 2 kinase (Homo sapiens, UniProt O00418); experiment: Inhibition of EEF2K (unknown origin) in presence of [gamma-33P]ATP
# [3] = molecular target: Insulin receptor (Homo sapiens, UniProt P06213); experiment: Inhibition of IR (unknown origin) in presence of [gamma-33P]ATP
# Chain of Insulin receptor (P06213 28-758 limits assumed): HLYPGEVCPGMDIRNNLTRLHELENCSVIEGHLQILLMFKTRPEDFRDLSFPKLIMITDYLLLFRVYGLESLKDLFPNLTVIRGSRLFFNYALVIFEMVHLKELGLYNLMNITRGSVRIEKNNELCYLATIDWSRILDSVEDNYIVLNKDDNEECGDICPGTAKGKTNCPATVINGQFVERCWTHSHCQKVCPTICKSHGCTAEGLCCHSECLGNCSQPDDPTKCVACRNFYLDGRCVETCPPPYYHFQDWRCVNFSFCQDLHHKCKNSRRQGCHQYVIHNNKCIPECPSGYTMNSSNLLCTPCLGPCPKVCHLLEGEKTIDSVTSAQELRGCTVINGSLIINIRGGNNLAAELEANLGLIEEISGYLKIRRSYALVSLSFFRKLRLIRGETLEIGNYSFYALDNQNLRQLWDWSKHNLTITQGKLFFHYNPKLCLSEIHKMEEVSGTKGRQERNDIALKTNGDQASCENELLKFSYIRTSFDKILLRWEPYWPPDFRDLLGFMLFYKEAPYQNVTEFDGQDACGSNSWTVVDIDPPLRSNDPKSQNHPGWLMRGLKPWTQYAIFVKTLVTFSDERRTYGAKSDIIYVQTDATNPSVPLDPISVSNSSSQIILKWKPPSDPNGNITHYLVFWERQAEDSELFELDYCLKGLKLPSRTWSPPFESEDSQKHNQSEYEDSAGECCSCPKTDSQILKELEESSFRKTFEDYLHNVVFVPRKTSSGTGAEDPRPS
# Chain of Insulin receptor (P06213 763-1382 limits assumed): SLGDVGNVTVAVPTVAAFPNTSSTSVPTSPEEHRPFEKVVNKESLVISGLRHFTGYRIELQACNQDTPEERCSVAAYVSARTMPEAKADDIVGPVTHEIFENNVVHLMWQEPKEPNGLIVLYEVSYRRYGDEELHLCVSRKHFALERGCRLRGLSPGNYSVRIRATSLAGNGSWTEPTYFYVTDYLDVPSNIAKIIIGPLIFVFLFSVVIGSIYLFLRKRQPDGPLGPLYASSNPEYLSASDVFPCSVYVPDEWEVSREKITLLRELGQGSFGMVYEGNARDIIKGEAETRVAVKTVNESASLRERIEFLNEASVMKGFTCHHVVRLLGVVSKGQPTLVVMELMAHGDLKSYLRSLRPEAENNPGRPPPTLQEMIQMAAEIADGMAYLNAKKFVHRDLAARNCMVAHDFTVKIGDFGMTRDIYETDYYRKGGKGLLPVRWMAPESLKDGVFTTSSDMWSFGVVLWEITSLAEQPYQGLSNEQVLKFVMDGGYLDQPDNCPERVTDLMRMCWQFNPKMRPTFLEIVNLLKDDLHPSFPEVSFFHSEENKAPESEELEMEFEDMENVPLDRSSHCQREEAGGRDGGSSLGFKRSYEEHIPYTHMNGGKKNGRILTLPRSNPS
# [4] = molecular target: Proto-oncogene tyrosine-protein kinase ROS (Homo sapiens, UniProt P08922); experiment: Inhibition of ROS (unknown origin) in presence of [gamma-33P]ATP
# Chain of Proto-oncogene tyrosine-protein kinase ROS (P08922 whole entry): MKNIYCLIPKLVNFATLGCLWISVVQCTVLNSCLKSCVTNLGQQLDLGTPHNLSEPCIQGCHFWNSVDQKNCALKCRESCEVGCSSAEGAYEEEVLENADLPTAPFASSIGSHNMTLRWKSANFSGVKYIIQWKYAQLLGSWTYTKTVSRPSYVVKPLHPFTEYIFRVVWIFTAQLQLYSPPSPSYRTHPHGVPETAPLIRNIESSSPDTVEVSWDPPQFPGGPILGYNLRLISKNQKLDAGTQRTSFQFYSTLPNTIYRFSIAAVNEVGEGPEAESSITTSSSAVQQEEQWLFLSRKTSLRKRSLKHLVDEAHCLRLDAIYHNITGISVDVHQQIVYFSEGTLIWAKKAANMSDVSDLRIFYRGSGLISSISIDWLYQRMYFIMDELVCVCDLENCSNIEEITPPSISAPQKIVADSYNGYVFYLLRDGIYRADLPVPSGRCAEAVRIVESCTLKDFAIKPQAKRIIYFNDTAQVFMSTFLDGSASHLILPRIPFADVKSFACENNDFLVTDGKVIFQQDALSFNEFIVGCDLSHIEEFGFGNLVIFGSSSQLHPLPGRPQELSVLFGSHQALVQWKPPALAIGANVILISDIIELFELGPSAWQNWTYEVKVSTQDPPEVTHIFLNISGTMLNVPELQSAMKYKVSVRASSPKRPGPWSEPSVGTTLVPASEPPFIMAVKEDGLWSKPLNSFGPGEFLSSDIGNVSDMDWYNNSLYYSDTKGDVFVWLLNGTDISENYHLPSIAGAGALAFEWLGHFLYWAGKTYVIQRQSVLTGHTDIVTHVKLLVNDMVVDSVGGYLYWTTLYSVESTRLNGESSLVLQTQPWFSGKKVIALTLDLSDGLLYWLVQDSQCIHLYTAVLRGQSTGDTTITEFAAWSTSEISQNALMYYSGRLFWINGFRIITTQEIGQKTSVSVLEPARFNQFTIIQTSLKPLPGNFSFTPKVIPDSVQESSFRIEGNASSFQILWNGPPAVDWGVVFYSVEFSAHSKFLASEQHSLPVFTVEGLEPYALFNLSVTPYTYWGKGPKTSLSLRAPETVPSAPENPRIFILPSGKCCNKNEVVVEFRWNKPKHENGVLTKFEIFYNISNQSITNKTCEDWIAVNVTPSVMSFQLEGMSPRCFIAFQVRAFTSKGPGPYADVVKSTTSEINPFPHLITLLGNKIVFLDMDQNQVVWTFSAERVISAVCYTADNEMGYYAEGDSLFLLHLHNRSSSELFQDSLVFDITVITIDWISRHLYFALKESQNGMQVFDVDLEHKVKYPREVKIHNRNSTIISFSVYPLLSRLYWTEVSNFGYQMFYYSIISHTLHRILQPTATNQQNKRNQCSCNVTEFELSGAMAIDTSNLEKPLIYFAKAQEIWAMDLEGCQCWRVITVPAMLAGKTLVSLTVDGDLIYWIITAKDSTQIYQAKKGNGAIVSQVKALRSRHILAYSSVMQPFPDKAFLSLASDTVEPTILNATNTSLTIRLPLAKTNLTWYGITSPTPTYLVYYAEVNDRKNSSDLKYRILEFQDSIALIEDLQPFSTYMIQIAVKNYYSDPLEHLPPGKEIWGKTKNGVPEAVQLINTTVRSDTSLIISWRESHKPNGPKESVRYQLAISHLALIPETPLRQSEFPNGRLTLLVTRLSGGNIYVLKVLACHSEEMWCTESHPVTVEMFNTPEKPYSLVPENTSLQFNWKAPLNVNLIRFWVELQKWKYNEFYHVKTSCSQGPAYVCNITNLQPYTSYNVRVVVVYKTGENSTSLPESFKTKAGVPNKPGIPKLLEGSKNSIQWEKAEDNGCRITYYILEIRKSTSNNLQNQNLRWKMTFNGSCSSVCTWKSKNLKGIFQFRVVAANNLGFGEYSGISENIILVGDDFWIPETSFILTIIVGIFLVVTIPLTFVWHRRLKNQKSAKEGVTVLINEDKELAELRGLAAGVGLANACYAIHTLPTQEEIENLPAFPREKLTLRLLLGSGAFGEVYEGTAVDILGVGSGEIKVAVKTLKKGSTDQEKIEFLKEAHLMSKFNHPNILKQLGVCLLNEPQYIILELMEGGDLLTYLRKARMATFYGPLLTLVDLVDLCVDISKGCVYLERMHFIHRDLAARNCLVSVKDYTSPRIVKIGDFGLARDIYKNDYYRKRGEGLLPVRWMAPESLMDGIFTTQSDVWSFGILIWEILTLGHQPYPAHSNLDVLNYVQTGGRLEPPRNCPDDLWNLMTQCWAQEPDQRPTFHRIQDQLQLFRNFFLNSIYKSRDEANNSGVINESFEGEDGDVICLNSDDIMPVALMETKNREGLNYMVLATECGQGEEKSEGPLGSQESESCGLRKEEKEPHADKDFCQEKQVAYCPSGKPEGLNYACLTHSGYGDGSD
# [5] = molecular target: Vascular endothelial growth factor receptor 2 (Homo sapiens, UniProt P35968); experiment: Inhibition of VEGFR2 (unknown origin) in presence of [gamma-33P]ATP
# [6] = molecular target: ALK tyrosine kinase receptor (Homo sapiens) (UniProt Q9UM73); experiment: Inhibition of N-terminal His6-tagged recombinant human ALK (1058 to end residues) expressed in baculovirus infected Sf21 cells assessed as residual activity at 0.1 uM relative to control
# [7] = molecular target: CDK6/cyclin D3 (Homo sapiens) (UniProt P30281+Q00534); experiment: Inhibition of N-terminal His6-tagged full-length human CDK6/N-terminal GST-tagged full-length human cyclinD3 expressed in Sf21 cells assessed as residual activity at 0.1 uM relative to control
# [8] = molecular target: CDK9/cyclin T1 (Homo sapiens) (UniProt O60563+P50750); experiment: Inhibition of C-terminal 6His-tagged full-length recombinant human CDK9/ full-length human cyclin T1 expressed in baculovirus infected Sf21 cells assessed as residual activity at 0.1 uM relative to control
# [9] = molecular target: Serine/threonine-protein kinase Nek3 (Homo sapiens) (UniProt P51956); experiment: Inhibition of N-terminal 6His-tagged recombinant full length human NEK3 expressed in baculovirus infected Sf21 cells assessed as residual activity at 1 uM relative to control
# Chain of Serine/threonine-protein kinase Nek3 (Homo sapiens) (P51956 whole entry): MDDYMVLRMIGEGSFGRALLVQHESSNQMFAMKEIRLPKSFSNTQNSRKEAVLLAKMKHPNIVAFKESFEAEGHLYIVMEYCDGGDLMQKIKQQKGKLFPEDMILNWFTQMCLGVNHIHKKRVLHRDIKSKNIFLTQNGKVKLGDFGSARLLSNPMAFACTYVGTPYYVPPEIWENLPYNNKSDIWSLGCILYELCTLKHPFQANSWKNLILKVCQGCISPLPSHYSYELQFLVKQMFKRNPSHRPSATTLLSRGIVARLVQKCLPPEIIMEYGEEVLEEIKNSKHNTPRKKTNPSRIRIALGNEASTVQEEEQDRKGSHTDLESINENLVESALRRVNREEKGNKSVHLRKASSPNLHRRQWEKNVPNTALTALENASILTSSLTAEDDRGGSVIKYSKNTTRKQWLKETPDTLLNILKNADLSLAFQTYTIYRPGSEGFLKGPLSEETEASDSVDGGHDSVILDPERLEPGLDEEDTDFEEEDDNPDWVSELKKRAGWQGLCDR
# [10] = molecular target: RAC-alpha serine/threonine-protein kinase (Homo sapiens, UniProt P31749); experiment: Inhibition of N-terminal His6 tagged recombinant full-length human PKBalpha expressed in baculovirus infected Sf21 cells assessed as residual activity at 1 uM relative to control
# Chain of RAC-alpha serine/threonine-protein kinase (P31749 whole entry, the tested form may be a part): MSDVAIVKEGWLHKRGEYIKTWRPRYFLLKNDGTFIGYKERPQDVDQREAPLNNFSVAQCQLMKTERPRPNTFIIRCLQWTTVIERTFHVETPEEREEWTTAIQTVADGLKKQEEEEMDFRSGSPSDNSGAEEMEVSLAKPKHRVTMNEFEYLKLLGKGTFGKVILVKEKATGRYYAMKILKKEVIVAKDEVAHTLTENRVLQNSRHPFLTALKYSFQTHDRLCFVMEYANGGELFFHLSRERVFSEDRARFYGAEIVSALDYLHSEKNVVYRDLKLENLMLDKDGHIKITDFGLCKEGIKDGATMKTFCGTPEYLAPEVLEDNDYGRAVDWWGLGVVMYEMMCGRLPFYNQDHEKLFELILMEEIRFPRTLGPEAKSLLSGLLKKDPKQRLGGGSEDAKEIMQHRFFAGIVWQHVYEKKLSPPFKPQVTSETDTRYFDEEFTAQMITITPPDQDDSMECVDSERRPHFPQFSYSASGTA
# [11] = molecular target: Mitogen-activated protein kinase 11 (Homo sapiens) (UniProt Q15759); experiment: Inhibition of N-terminal GST fusion protein corresponding to full-length human SAPK2b expressed in E. coli assessed as residual activity at 1 uM relative to control
# Chain of Mitogen-activated protein kinase 11 (Homo sapiens) (Q15759 whole entry, the tested form may be a part): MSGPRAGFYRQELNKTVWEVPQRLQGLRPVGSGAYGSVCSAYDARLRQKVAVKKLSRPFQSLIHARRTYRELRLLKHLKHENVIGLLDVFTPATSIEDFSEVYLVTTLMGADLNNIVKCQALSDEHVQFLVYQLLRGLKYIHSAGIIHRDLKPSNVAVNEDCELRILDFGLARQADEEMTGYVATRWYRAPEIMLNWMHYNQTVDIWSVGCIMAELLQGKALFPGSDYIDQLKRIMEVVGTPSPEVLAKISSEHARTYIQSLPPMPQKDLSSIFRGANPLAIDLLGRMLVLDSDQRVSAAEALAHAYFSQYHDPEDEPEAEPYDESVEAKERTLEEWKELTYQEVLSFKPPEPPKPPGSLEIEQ
# [12] = test system: HCC70; experiment: Antiproliferative activity against human HCC70 cells assessed as inhibition of cell growth incubated for 72 hrs by cell-titer glo assay; type: functional, cell-based; settings: HCC70, 72 h
# Summary of the method: (§1)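 Cells seeded at 10,000–30,000/cm² (adherent) or 100,000/mL (nonadherent) in medium with 10% fetal calf serum; after 24 h, treated in duplicate with serial dilutions for 72 h. Viable cell number read by CellTiter-Glo luminescence; IC50 from sigmoidal fit; at least two independent experiments.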
# [13] = test system: CAMA-1; experiment: Antiproliferative activity against human CAMA-1 cells assessed as inhibition of cell growth incubated for 72 hrs by cell-titer glo assay; type: functional, cell-based; settings: CAMA-1, 72 h
# Summary of the method: (§2)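 Cells seeded 10,000–30,000/cm² (adherent) or 100,000/mL (suspension) in medium with 10% fetal calf serum; after 24 h treated in duplicate with serial dilutions for 72 h. Viable cells read by CellTiter-Glo luminescence; IC50 from sigmoidal fit; at least two independent experiments.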
# [14] = test system: HeLa; experiment: Antiproliferative activity against human HeLa cells assessed as inhibition of cell growth incubated for 72 hrs by cell-titer glo assay; type: functional, cell-based; summary of the method: as §1
# [15] = test system: HT-1080; experiment: Antiproliferative activity against human HT-1080 cells assessed as inhibition of cell growth incubated for 72 hrs by cell-titer glo assay; type: functional, cell-based; settings: HT-1080, 72 h; summary of the method: as §1
# [16] = test system: HOP-92; experiment: Antiproliferative activity against human HOP-92 cells assessed as inhibition of cell growth incubated for 72 hrs by cell-titer glo assay; type: functional, cell-based; settings: HOP-92, 72 h; summary of the method: as §1
# [17] = test system: SK-LU-1; experiment: Antiproliferative activity against human SK-LU-1 cells assessed as inhibition of cell growth incubated for 72 hrs by cell-titer glo assay; type: functional, cell-based; settings: SK-LU-1, 72 h
# [18] = test system: Calu-3; experiment: Antiproliferative activity against human Calu-3 cells assessed as inhibition of cell growth incubated for 72 hrs by cell-titer glo assay; type: functional, cell-based; settings: Calu-3, 72 h; summary of the method: as §2
# [19] = Antiproliferative activity against human HCC15 cells assessed as inhibition of cell growth incubated for 72 hrs by cell-titer glo assay; type: functional, cell-based; settings: HCC15, 72 h; summary of the method: as §1
# [20] = Antiproliferative activity against human LUDLU-1 cells assessed as inhibition of cell growth incubated for 72 hrs by cell-titer glo assay; type: functional, cell-based; settings: LUDLU-1, 72 h; summary of the method: as §1
# [21] = test system: NCI-H2228; experiment: Antiproliferative activity against human NCI-H2228 cells assessed as inhibition of cell growth incubated for 72 hrs by cell-titer glo assay; type: functional, cell-based; settings: NCI-H2228, 72 h
# Summary of the method: (§3)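 Cells from ATCC or ECACC, kept in supplier-recommended medium with 1% penicillin-streptomycin at 37°C, 5% CO₂. Seeded at 10,000–30,000/cm² (adherent) or 100,000/mL (nonadherent) in medium with 10% fetal calf serum. Dosed after 24 h in duplicate with serial dilutions. Viable cells read by CellTiter-Glo 72 h later. IC50 from sigmoidal fit. At least two independent experiments.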
# [22] = test system: A2780; experiment: Antiproliferative activity against human A2780 cells assessed as inhibition of cell growth incubated for 72 hrs by cell-titer glo assay; type: functional, cell-based; settings: A2780, 72 h; summary of the method: as §2
# [23] = Antiproliferative activity against human A2780cis cells assessed as inhibition of cell growth incubated for 72 hrs by cell-titer glo assay; type: functional, cell-based; summary of the method: as §2
# [24] = test system: NCI/ADR-RES; experiment: Antiproliferative activity against human NCI/ADR-RES cells assessed as inhibition of cell growth incubated for 72 hrs by cell-titer glo assay; type: functional, cell-based; summary of the method: as §3
# [25] = test system: SK-MEL-5; experiment: Antiproliferative activity against human SK-MEL-5 cells assessed as inhibition of cell growth incubated for 72 hrs by cell-titer glo assay; type: functional, cell-based; settings: SK-MEL-5, 72 h
# [26] = test system: RO82-W-1; experiment: Antiproliferative activity against human RO82-W-1 cells assessed as inhibition of cell growth incubated for 72 hrs by cell-titer glo assay; type: functional, cell-based; settings: RO82-W-1, 72 h; summary of the method: as §3
# [27] = test system: HL-60; experiment: Antiproliferative activity against human HL-60 cells assessed as inhibition of cell growth incubated for 72 hrs by cell-titer glo assay; type: functional, cell-based; settings: HL-60, 72 h; summary of the method: as §1
# [28] = test system: SET-2; experiment: Antiproliferative activity against human SET2 cells assessed as inhibition of cell growth incubated for 72 hrs by cell-titer glo assay; type: functional, cell-based; settings: SET-2, 72 h; summary of the method: as §3
# [29] = Half-life in Sprague-Dawley rat at 10 mg/kg, iv by LC-MS analysis; type: ADME, organism-based; settings: in vivo
# [30] = Half-life in male cynomolgus monkey at 5 mg/kg, po by LC-MS analysis; type: ADME, organism-based, Macaca fascicularis; settings: in vivo
# [31] = test system: A2780; experiment: Antiproliferative activity against human A2780 cells assessed as reduction in cell number at 0.5 to 1 uM incubated for 8 hrs followed by compound washout and measured after 24 to 48 hrs by cell titer glow assay; type: functional, cell-based; settings: dose 0.5-1 µM
# Summary of the method: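 A2780 cells exposed to 0.5 or 1 μmol/L for 8 hours, then compound withdrawn; cells replated and grown 24 and 48 hours in drug-free medium before assessing cell growth.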
structure (smiles),measurement,setting,value
CN1CCN(c2ccc(OC(F)(F)F)c(Nc3ncc4c(n3)-c3c(c(C(N)=O)nn3CCO)CC4)c2)CC1 [ONVANSERTIB],IC50,[1],> 10 µM
same,IC50,[2],> 10 µM
same,IC50,[3],> 10 µM
same,IC50,[4],> 10 µM
same,IC50,[5],> 10 µM
same,Activity,[6],145%
same,Activity,[7],114%
same,Activity,[8],64%
same,Activity,[9],118%
same,Activity,[10],88%
same,Activity,[11],146%
same,IC50,[12],0.279 µM
same,IC50,[13],0.35 µM
same,IC50,[14],0.06 µM
same,IC50,[15],0.059 µM
same,IC50,[16],0.283 µM
same,IC50,[17],0.443 µM
same,IC50,[18],0.629 µM
same,IC50,[19],0.015 µM
same,IC50,[20],0.032 µM
same,IC50,[21],0.335 µM
same,IC50,[22],0.04 µM
same,IC50,[23],0.048 µM
same,IC50,[24],1.21 µM
same,IC50,[25],0.513 µM
same,IC50,[26],0.837 µM
same,IC50,[27],0.073 µM
same,IC50,[28],0.145 µM
same,half-life,[29],2.7 h
same,half-life,[30],4.2 h
same,Activity,[31],Active
